The species named for assay [1] is Bos taurus. Kind of assay: Inhibition of calf brain tubulin polymerization at 20 uM after 20 mins. A digest of the protocol: (§1)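 Microtubule protein (1.0 mg/mL) in 0.1 M MES, 1 mM EGTA, 1 mM MgCl₂, 1 mM β-ME, 1.5 mM GTP, pH 6.7 was preincubated with ligand for 30 min at 20 °C, then cooled on ice for 10 min. Assembly was triggered by moving from 4 °C to 37 °C. Inhibition was measured turbidimetrically at 450 nm after 20 min against a no-ligand control.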

The subject of another assay is HeLa. The assay can be described thus: Cytotoxicity against human HeLa cells after 72 hrs by XTT method. The assay is classed as functional, cell-based.
The subject of another assay is HT-29. The assay can be described thus: Cytotoxicity against human HT29 cells after 72 hrs by XTT method. The conditions noted are these: HT-29, 72 h. It is filed as functional, cell-based. In outline: (§2)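 Cells were seeded in exponential growth per well: HeLa 1.5 × 10³, HT-29 3 × 10³, A-549 5 × 10³, HL-60 3 × 10³. Adherent lines were left to attach for 24 h at 37 °C in 5% CO₂. Cells were exposed to a range of compound concentrations for 72 h. XTT/PMS reagent was then added for 4 h, and absorbance was read at 490 nm against a 655 nm reference. IC50 is the concentration giving 50% inhibition of proliferation.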

A further assay deals with A549. The assay can be described thus: Cytotoxicity against human A549 cells after 72 hrs by XTT method. The conditions noted are these: A549, 72 h. It is filed as functional, cell-based. A general note: Tetrazolium dyes change colour on reduction, which living cells bring about.
Another assay relates to HL-60. Kind of assay: Cytotoxicity against human HL60 cells after 72 hrs by XTT method. The assay is classed as functional, cell-based. The conditions noted are these: HL-60, 72 h. A digest of the protocol: as §2
The nature of assay [2]: Inhibition of calf brain tubulin polymerization after 20 mins. The arrangement: species or system Bos taurus. A digest of the protocol:
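Turbidity at 450 nm was followed using 1.0 mg/mL microtubule protein in 0.1 M MES, 1 mM EGTA, 1 mM MgCl₂, 1 mM β-ME, 1.5 mM GTP, pH 6.7, with a ligand-free control. Samples were preincubated for 30 min at 20 °C, iced for 10 min, and assembly was started by shifting from 4 °C to 37 °C. IC50 was read graphically at 20 min. At least two independent experiments used different protein preparations.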

Assay [3] is filed under the species Bos taurus. The assay can be described thus: Inhibition of calf brain tubulin polymerization at 30 uM after 20 mins. A digest of the protocol: as §1
The species entered for assay [4] is Bos taurus. The assay can be described thus: Inhibition of calf brain tubulin polymerization at 40 uM after 20 mins. In outline: as §1

Results on 21 compounds are retold here after ChEMBL document CHEMBL1150422, “Diarylmethyloxime and hydrazone derivatives with 5-indolyl moieties as potent inhibitors of tubulin polymerization” (Bioorg Med Chem, 2008).

Where only a bound is given, the exact number is not on record here.

What is called inhibition is the percentage by which the read-out fell short of the control. The low end stands for a weak effect, the high end for a strong effect. Usually IC50 stands for the concentration that inhibits the measured activity by half.

Compound `COc1cc(/C(=N\OC(=O)OC(C)(C)C)c2ccc3c(ccn3C)c2)cc(OC)c1OC` had an inhibition in the assay filed under Bos taurus [1] of 17%. Moreover, the 50% inhibitory concentration (IC50) in the assay with HeLa, in the assay on HT-29, in the assay with A549 and with HL-60 was above 1000 nM each time.

In the assay filed under Bos taurus [1], `COc1ccc(C(=O)c2cc(OC)c(OC)c(OC)c2)cc1O` [PHENSTATIN] displayed an inhibition of 97%. The IC50 was 2500 nM in assay [2]; 30 nM in the assay on HeLa; 30 nM in the assay on HT-29; 300 nM with A549; 1800 nM in the assay on HL-60.

With `CCn1ccc2cc(/C(=N\N)c3cc(OC)c(OC)c(OC)c3)ccc21`, the inhibition in the assay filed under Bos taurus [3] came out at 7%. Further, the IC50 is above 1000 nM with HeLa, above 1000 nM in the assay with HT-29, above 10000 nM in the assay with A549 and above 1000 nM in the assay with HL-60.

With `COc1cc(/C(=N/OC(C)=O)c2ccc3c(ccn3C)c2)cc(OC)c1OC`, the inhibition in the assay filed under Bos taurus [1] was 38%. The same compound came in with an IC50 in the assay on HL-60 above 10000 nM.

On to `CCn1ccc2cc(/C(=N\O)c3cc(OC)c(OC)c(OC)c3)ccc21`, for which the inhibition in the assay listed under Bos taurus [1] came to 87%. The IC50 was 5900 nM in assay [2]; above 1000 nM in the assay on HeLa; above 1000 nM with HT-29; above 10000 nM with A549; above 1000 nM in the assay with HL-60.

In turn, `CCn1ccc2cc(C(OC(C)=O)c3cc(OC)c(OC)c(OC)c3)ccc21` (stereo unspecified) came in with an inhibition in the assay listed under Bos taurus [1] of 0%. Moreover, the IC50 with HeLa is above 1000 nM; with HT-29 it was above 1000 nM; in the assay on A549 it was above 10000 nM; in the assay on HL-60, above 10000 nM.

Regarding `CCn1ccc2cc(C(O)c3cc(OC)c(OC)c(OC)c3)ccc21` (stereo unspecified), the inhibition in the assay filed under Bos taurus [1] is 42%. For the same compound, the IC50 in the assay on HeLa was above 1000 nM; with HT-29, above 1000 nM; in the assay on A549, above 10000 nM; with HL-60, above 10000 nM.

Take `CCn1ccc2cc(/C(=N\OC(C)=O)c3cc(OC)c(OC)c(OC)c3)ccc21`: the inhibition in the assay listed under Bos taurus [1] was 26%. The IC50 in the assay with HeLa was above 1000 nM; in the assay with HT-29, above 1000 nM; with A549, above 10000 nM; with HL-60 it was above 1000 nM.

`COc1cc(/C(=N/OC(=O)OC(C)(C)C)c2ccc3c(ccn3C)c2)cc(OC)c1OC` showed an inhibition in the assay filed under Bos taurus [1] of 10%. Moreover, the half-maximal inhibitory concentration (IC50) in the assay with HeLa is above 1000 nM; in the assay on HT-29 it was above 1000 nM; in the assay on A549 it was above 10000 nM; in the assay with HL-60, above 1000 nM.

Turning to `CCn1ccc2cc(/C(=N/OC(C)=O)c3cc(OC)c(OC)c(OC)c3)ccc21`, the inhibition in the assay filed under Bos taurus [1] is 54%. Also, the IC50 was above 10000 nM in the assay with HeLa, above 10000 nM in the assay on HT-29, above 10000 nM in the assay on A549 and above 1000 nM with HL-60.

For `COc1cc(C(=O)c2ccc3c(ccn3C)c2)cc(OC)c1OC`, in the assay listed under Bos taurus [4], the inhibition is 98%. In addition, the figures for the IC50 (in assay [2]; in the assay with HeLa; in the assay with A549) were 7900 nM, 34 nM and 120 nM, respectively.

In the assay listed under Bos taurus [3], `COc1cc(/C(=N/N)c2ccc3c(ccn3C)c2)cc(OC)c1OC` had an inhibition of 35%. The compound also returned an IC50 in the assay with HL-60 above 10000 nM.

The compound `CCn1ccc2cc(C(=O)c3cc(OC)c(OC)c(OC)c3)ccc21` came in with an inhibition in the assay listed under Bos taurus [1] of 95%. The IC50 in assay [2] was 5700 nM; with HeLa it was 16 nM; in the assay with A549, 140 nM; in the assay on HL-60, 34 nM.

The compound `COc1cc(/C(=N\OC(C)=O)c2ccc3c(ccn3C)c2)cc(OC)c1OC` yielded an inhibition in the assay filed under Bos taurus [1] of 41%. The IC50 in the assay on HL-60 is above 10000 nM.

For `COc1cc(C(O)c2ccc3c(ccn3C)c2)cc(OC)c1OC` (stereo unspecified), the inhibition in the assay filed under Bos taurus [1] is 86%. Also, the concentration for half-maximal inhibition (IC50) was 18000 nM in assay [2]; above 1000 nM in the assay with HeLa; above 1000 nM in the assay with HT-29; above 10000 nM in the assay on A549; above 10000 nM in the assay with HL-60.

`CN/N=C(/c1cc(OC)c(OC)c(OC)c1)c1ccc2c(ccn2C)c1` returned an inhibition in the assay filed under Bos taurus [1] of 20%. Also, the IC50 in the assay on HeLa, in the assay with HT-29, in the assay with A549 and in the assay on HL-60 was above 1000 nM each time.

As for `COc1cc(/C(=N/NC(C)=O)c2ccc3c(ccn3C)c2)cc(OC)c1OC`, the inhibition in the assay listed under Bos taurus [3] is 14%. For the same compound, the IC50 in the assay with HeLa is 2300 nM; in the assay with A549, above 10000 nM; with HL-60, above 1000 nM.

Consider `COc1cc(C(OC(C)=O)c2ccc3c(ccn3C)c2)cc(OC)c1OC` (stereo unspecified), for which the inhibition in the assay filed under Bos taurus [1] worked out at 41%. Further, the IC50 in the assay on HeLa is 6.4 nM; in the assay with HT-29 it was 260 nM; in the assay with A549, above 10000 nM; in the assay with HL-60, 240 nM.

On to `COc1ccc(/C=C\c2cc(OC)c(OC)c(OC)c2)cc1O` [COMBRETASTATIN A4], for which the results for the half-inhibitory concentration (IC50) (in assay [2]; in the assay on HT-29) were 3000 nM and 2 nM, respectively.

For `COc1cc(/C(=N\O)c2ccc3c(ccn3C)c2)cc(OC)c1OC`, the inhibition in the assay listed under Bos taurus [1] amounted to 23%.

Regarding `COc1cc(/C(=N/O)c2ccc3c(ccn3C)c2)cc(OC)c1OC`, the inhibition in the assay listed under Bos taurus [3] came out at 82%. The IC50 is 1800 nM in assay [2]; 360 nM in the assay on HeLa; 330 nM in the assay with HT-29; above 10000 nM in the assay on A549; 110 nM in the assay with HL-60.
